Data published in the EternaBench riboswitch data.

Test system: MS2 coat protein
Assay: apparent Kd, MS2 coat protein; higher = weaker binding; RNA-MaP array; theophylline 2 mM where present
Summary of the method: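 Stalled E. coli RNA polymerase produced the designs on Illumina sequencing-chip clusters. SNAP-549-labelled MS2 coat protein was added from 0.7 or 1.5 nM, doubling to 3 µM, without and then with constant ligand, in 100 mM Tris-HCl pH 7.5, 80 mM KCl, 4 mM MgCl2, BSA, DTT, yeast tRNA and Tween-20. The apparent Kd is the median of filtered per-cluster fits of green signal normalised to red-channel RNA signal and control-cluster median Fmax.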

[1] = designed as: OFF switch for theophylline, no ligand
[2] = ligand present: theophylline, designed as: OFF switch for theophylline
[3] = designed as: ON switch for theophylline, no ligand
[4] = ligand present: theophylline, designed as: ON switch for theophylline

| Sequence | apparent Kd [1] [nM] | apparent Kd [2] [nM] | apparent Kd [3] [nM] | apparent Kd [4] [nM] |
| --- | --- | --- | --- | --- |
| ACGAUACGACAUGAGGAUCACCCAUGUGAUACCAGCGUGGAAACACGCCCUUGGCAGCACAAAUACUCCAAUAACGUAUCGAAAA | 260 | 240 | – | – |
| GAUGAACUAUUCGAUACCAGACCACAUGAGGAUCACCCAUGUGUGUUUCGUCCUUAGCCGGUCCCUUGGCAGCGAAUAGUUUAUC | 20.2 | 30.3 | – | – |
| ACGACGCAUAGUGAUACCAGUAGAACAUGAGGAUCACCCAUGUCUGUUAUGUACAAAUACUGCCCUUGGCAGCACUAUGCGUCAG | – | – | 9.79 | 10.7 |
| ACAUGAGGAUCACCCAUGUUCCUCGCCGAUACCAGUGAAGAAGAACGCCCUUGGCAGCGGAAAGAGUAUUUUGGAGAUGAGGUAC | 80.1 | 129 | – | – |
| ACGUCCGGGUUAAUCGUGGGCAUGGUCGAUACCAGUAUUUUAAUCUACCCUUGGCAGCGACAUGAGGAUCACCCAUGUGCGAUGA | 17 | 35.5 | – | – |
| AAGCUGGGUGUAAAAUAAAUAAUCACUGAUACCAGACUAUGAGAUGUCCCUUGGCAGCAGAAACAUGAGGAUCACCCAUGUAAUA | 20.7 | 21.5 | – | – |
| ACCGCAGGUCCUGAUACCAGAGACAUGAGGAUCACCCAUGUCCGAUCGUCCUGCCUCAGGCUCCCUUGGCAGCAGGGCUUGUCCU | 14.3 | 27.1 | – | – |
| CCUGCGUUUCUUUUCUUUCGCAGGAAUGAUACCAGUAGGGAAACCUACCCUUGGCAGCAUGGGACAUGAGGAUCACCCAUGUAAU | – | – | 439 | 89.3 |
| ACGUCCGGUUUACUCGUGGGCAUGGUCGAUACCAGUAUUUUAAUCUACCCUUGGCAGCGACAUGAGGAUCACCCAUGUGCGAAGA | 23.5 | 32.4 | – | – |
| ACAUGAGGAUCACCCAUGUGGCGUCUUGAUACCAGACGAGAAGUAGUCCCUUGGCAGCAAAUACAUGAGGAUCACCCAUGUAGGA | 23.9 | 37.1 | – | – |
| CCAUACGUAACUGAUACCAGUGUACUGACAUGAGGAUCACCCAUGUUGGGUUUUGUUGUACACCCUUGGCAGCAGAAUCGUAUGG | 69 | 101 | – | – |
| UCGUGUAAAACGGAUACCAGUGAGAAGGAUACAUGAGGAUCACCCAUGUGAGUUGAUCCACACCCUUGGCAGCUGUAUAUAUCUA | – | – | 118 | 706 |
| UGACAUUGCUCAGAUACCAGACAUGAGGAUCACCCAUGUGCCAAAUACGUACAAAUAAAUGUCCCUUGGCAGCUGAGCAAUGUCU | 14.2 | 266 | – | – |
| AGCCCUGUGCUAGAUACCAGCUACAUGAGGAUCACCCAUGUGCGUCAGGACUGACUGUGUAGCCCUUGGCAGCUACUCGCAUGUA | 16.2 | 30.9 | – | – |
| GAUGAACUAUAUGAUACCAGACAACAUGAGGAUCACCCAUGUGAUAGUCGUCCUCUGCCUGUCCCUUGGCAGCGUAUAGUUUAUC | 40.6 | 102 | – | – |
| AUGUUUGUGUGAGAUACCAGUGAGGCCACAUGAGGAUCACCCAUGUCCCUCACUCCGGCCCACCCUUGGCAGCUCUUAUAGAAAA | 10 | 59.6 | – | – |
| UUGCAUAUCUUGGAUACCAGCACAUGAGGAUCACCCAUGUCCGCGGGAUAGCUCCAGAUGUGCCCUUGGCAGCCACAUGCACUUG | 10.2 | 26.4 | – | – |
| GAUGAUAUUGCAGAUACCAGACACAUGAGGAUCACCCAUGUCUCUGUGAUGUAGGAUUGUGUCCCUUGGCAGCUGCGAUAUCAUC | 229 | 91.3 | – | – |
| UCGCAUUGCUCAGAUACCAGACAUGAGGAUCACCCAUGUACCAAGGUACCCGAAAGGAAUGUCCCUUGGCAGCUGAGCAAUGCGU | 9.82 | 23.6 | – | – |
| AUAAGUAAUGUUACGUGUUUUAUUACAGAUACCAGACUAUACGUUGUCCCUUGGCAGCUGAAUUACAUGAGGAUCACCCAUGUUG | 15.1 | 17.3 | – | – |
| UUAGAUAUGACAGAUACCAGCGUGUUGUUGAACAUGAGGAUCACCCAUGUAGUGAUCGAGCGCCCUUGGCAGCUGGUGUGUUUGG | – | – | 161 | 181 |
| AACCGAGGCUAUCCUCUAAGAAAAUGUGAUACCAGAAUAAUUUUAUUCCCUUGGCAGCAUGACAUGAGGAUCACCCAUGUGUCUU | – | – | 187 | 151 |
